For orientation: inhibition means the percentage by which the read-out fell short of the control. Usually EC50 stands for the concentration that produces a half-maximal response. The term CC50 denotes the concentration giving 50% cytotoxicity.

Active and inactive are the calls of the source. Some results are limits rather than exact numbers.

For series [1], the target named is Prothrombin (Homo sapiens) (UniProt P00734). Nature of the series: Inhibition of thrombin in human plasma using Boc-Val-Pro-Arg-AMC as substrate at 25 uM preincubated with enzyme for 15 mins followed by substrate addition and measured for 15 mins by fluorimetric assay. Conditions: time 30.0 min. In kind it is cell-free.
Series [2] can be described thus: Passive membrane permeability of the compound in phosphate buffered saline assessed as concentration of the compound in acceptor plate at 200 uM incubated for 5 hrs by PAMPA assay based HPLC analysis. In kind it is ADME. Summed up: (§1)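 Precoated trilayer PAMPA, 5 h incubation. Acceptor and donor concentrations measured after 5 h. Permeability and mass retention calculated by a literature method.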
(In general: PAMPA measures passive passage across an artificial lipid membrane.)

Series [3] in a line: Passive membrane permeability of the compound in phosphate buffered saline assessed as concentration of the compound in donor plate at 200 uM incubated for 5 hrs by PAMPA assay based HPLC analysis. In kind it is ADME. Summed up:
as §1

Series [4] in a line: Passive membrane permeability of the compound in phosphate buffered saline assessed as mass retention of the compound at 200 uM incubated for 5 hrs by PAMPA assay based HPLC analysis. In kind it is ADME. Summed up:
as §1

Series [5] has as its system dengue virus type 2. Nature of the series: Antiviral activity against DENV2 infected in human Huh7 cells assessed as reduction in virus titer in cell supernatant by measuring inhibition of plaque formation using VeroE6 cells at 12.5 uM preincubated with viral infected Huh7 cells for 48 hrs and measured following infection of VeroE6 cells with supernatants for 7 days by plaque assay based crystal violet staining analysis. In kind it is functional. Conditions: Huh-7, 216 h, time 9 day. The gist of the method:
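Huh-7 cells seeded at 1 × 10⁴/well and incubated overnight. Infected with DENV-2 at MOI 1 for 2 h, then medium changed and compound added. […] Pooled supernatants titred by plaque assay on VeroE6 cells: 10⁻¹ to 10⁻⁶ dilutions, 1 h infection, 7 days, formaldehyde fix, crystal violet.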

Series [6] addresses Genome polyprotein (dengue virus type 2, UniProt P29990). Nature of the series: Inhibition of NS2B-NS3 protease in DENV2proHeLa system assessed as inhibition of luciferase signal incubated for 24 hrs by luciferase reporter gene assay. In kind it is cell-based, HeLa. The gist of the method: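 HeLa cells stably carrying the reporter system, 2 × 10⁴ per well, given inhibitor at seeding and held 24 h at 37 °C. Cells lysed 15 min at room temperature. Luciferase read for 5 s after injecting coelenterazine (2.75 μM in PBS). Triplicate wells per concentration; percent inhibition taken against untreated cells. EC50/EC90 from 4-parameter dose-response fit, background from cell-free wells subtracted.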

Series [7] is described as follows: Cytotoxicity against human HeLa cells assessed as reduction in cell viability incubated for 24 hrs by CellTiter-Blue assay. In kind it is cell-based. Summed up: (§2)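 Viability by CellTiter-Blue in HeLa or Huh-7 cells exposed to compound dilutions. Plates run in parallel with the reporter assay (HeLa) or the virus titer assay (Huh-7).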
Series [8] concerns the target Trypsin (Homo sapiens) (UniProt P07477+P07478+P35030). Nature of the series: Inhibition of trypsin (unknown origin) using Boc-Val-Pro-Arg-AMC as substrate at 50 uM preincubated with enzyme for 15 mins followed by substrate addition and measured for 15 mins by fluorimetric assay. In kind it is protein assay. Conditions: time 30.0 min.
Series [9] addresses Genome polyprotein (dengue virus type 2) (UniProt P29990). Nature of the series: Inhibition of NS2B-NS3 protease in DENV2proHeLa system assessed as inhibition of luciferase signal at 12.5 uM incubated for 24 hrs by luciferase reporter gene assay. The settings on record: HeLa. In kind it is cell-based. The gist of the method:
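Stable DENV2proHeLa cells seeded at 2 × 10⁴/well and dosed immediately, then incubated 24 h at 37 °C. Cells lysed 15 min at room temperature. Luciferase read with coelenterazine (2.75 μM in PBS) injection, luminescence 5 s. Triplicates; percent inhibition calculated relative to untreated control; background from cell-free wells.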

Series [10] relates to Huh-7. Nature of the series: Cytotoxicity against human Huh-7 cells assessed as reduction in cell viability at 12.5 uM incubated for 48 hrs by CellTiter-Blue assay. In kind it is cell-based. Conditions: huh-7, 48 h. The gist of the method: as §2
Series [11] is described as follows: Passive membrane permeability of the compound in phosphate buffered saline at 200 uM incubated for 5 hrs by PAMPA assay based HPLC analysis. In kind it is ADME. The settings on record: PAMPA, read-out: permeability. Summed up:
as §1

The target of series [12] is Genome polyprotein (dengue virus type 2) (UniProt P29990). Nature of the series: Inhibition of DENV2 NS2B-NS3 protease expressed in Escherichia coli BL21 lambda(DE3) using FRET substrate preincubated with enzyme for 15 mins in presence of detergent CHAPS followed by substrate addition for 15 mins by fluorescence based analysis. The settings on record: time 30.0 min.

In series [13] the target is Genome polyprotein (West Nile virus) (UniProt P06935). Briefly: Inhibition of WNV NS2B-NS3 protease expressed in Escherichia coli BL21 lambda(DE3) using FRET substrate preincubated with enzyme for 15 mins in presence of detergent CHAPS followed by substrate addition for 15 mins by fluorescence based analysis. The settings on record: time 30.0 min.
Genome polyprotein (West Nile virus), sequence (P06935 whole entry): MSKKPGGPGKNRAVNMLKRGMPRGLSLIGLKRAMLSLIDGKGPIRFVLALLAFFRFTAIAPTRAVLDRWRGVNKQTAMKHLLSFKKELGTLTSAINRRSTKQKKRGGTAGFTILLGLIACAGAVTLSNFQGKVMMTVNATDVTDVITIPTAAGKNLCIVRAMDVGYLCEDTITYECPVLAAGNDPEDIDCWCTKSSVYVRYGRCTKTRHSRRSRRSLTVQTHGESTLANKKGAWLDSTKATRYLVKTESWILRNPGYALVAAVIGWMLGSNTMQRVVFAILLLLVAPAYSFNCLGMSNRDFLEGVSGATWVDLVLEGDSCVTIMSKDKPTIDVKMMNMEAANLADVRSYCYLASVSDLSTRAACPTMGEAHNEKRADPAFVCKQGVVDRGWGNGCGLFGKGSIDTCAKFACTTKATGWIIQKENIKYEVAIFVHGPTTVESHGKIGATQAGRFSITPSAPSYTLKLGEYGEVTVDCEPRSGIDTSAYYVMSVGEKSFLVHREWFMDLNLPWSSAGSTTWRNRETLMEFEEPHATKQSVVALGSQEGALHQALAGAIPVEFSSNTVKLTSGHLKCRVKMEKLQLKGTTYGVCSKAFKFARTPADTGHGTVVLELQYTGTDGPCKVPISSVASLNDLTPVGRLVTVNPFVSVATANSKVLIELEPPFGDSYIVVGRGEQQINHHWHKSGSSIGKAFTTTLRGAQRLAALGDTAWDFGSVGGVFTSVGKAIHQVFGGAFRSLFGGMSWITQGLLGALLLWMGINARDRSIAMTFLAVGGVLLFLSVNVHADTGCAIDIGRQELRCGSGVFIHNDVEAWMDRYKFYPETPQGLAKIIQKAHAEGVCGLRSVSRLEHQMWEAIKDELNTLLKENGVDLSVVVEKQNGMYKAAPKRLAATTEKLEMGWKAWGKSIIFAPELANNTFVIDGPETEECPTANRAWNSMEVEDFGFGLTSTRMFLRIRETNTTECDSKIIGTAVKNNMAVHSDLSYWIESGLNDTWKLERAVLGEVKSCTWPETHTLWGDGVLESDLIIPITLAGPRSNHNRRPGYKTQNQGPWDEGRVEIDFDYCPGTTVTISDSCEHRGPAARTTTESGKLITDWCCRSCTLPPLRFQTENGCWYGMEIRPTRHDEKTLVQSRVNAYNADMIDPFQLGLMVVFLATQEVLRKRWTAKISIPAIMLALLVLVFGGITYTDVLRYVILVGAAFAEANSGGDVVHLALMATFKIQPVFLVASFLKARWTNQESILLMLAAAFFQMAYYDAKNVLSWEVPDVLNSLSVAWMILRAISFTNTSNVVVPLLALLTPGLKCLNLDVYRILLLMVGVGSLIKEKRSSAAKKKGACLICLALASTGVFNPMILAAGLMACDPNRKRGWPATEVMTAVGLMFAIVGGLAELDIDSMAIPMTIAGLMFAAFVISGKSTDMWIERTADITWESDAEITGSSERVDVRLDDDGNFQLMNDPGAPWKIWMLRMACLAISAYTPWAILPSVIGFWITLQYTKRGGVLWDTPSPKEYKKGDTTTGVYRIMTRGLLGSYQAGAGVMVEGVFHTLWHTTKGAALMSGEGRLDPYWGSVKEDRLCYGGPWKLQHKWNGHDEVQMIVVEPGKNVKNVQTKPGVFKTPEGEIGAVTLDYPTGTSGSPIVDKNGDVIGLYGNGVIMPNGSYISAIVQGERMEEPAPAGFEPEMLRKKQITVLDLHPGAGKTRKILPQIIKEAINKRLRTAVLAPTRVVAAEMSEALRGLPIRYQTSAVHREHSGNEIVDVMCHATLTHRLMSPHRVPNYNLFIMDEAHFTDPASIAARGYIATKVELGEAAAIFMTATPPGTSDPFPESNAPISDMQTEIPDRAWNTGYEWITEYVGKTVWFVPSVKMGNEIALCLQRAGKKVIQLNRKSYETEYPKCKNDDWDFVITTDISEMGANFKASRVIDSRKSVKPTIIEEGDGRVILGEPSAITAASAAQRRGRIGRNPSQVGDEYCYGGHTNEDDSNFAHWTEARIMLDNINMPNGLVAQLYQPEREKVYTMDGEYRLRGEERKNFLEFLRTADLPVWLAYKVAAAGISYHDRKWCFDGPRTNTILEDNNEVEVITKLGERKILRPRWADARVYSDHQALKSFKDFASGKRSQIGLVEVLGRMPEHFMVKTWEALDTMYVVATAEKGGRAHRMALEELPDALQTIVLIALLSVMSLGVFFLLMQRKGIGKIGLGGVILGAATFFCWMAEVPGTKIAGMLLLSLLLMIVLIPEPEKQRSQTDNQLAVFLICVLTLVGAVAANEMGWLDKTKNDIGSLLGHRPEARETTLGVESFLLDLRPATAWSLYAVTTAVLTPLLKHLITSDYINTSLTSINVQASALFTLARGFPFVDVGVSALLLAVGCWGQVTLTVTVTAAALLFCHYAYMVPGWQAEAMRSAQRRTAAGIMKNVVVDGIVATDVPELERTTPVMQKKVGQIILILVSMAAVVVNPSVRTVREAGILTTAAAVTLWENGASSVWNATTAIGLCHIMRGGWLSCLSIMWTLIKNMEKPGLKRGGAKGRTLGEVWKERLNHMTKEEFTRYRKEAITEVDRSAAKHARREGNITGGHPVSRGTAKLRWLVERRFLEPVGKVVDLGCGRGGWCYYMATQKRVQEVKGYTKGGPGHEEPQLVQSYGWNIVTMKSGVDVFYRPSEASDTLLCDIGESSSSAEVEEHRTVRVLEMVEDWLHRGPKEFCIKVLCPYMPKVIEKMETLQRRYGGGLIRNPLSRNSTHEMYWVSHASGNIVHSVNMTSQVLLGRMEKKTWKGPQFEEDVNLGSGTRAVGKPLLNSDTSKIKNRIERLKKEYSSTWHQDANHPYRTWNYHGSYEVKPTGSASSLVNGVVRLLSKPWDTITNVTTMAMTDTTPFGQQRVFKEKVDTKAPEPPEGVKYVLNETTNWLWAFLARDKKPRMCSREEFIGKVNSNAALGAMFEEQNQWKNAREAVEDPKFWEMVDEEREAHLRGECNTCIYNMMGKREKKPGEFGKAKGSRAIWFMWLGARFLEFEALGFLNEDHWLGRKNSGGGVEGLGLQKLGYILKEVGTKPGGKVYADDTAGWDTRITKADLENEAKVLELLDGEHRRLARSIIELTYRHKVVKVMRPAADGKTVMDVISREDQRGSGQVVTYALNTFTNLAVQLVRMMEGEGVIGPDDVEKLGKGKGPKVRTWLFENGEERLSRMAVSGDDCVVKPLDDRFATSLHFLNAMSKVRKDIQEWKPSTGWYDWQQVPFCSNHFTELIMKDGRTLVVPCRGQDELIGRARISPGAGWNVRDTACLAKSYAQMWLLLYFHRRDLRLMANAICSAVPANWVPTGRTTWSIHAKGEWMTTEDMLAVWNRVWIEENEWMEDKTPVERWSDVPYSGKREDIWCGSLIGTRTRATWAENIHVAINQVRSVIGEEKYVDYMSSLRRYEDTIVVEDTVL

Turning to `NC(=O)c1ccc(CNC(=O)[C@@H](NC(=O)c2ccc(Oc3ccccc3)cc2)c2ccc(OCc3ccccc3)cc2)cc1`, the inhibition entry in series [1] and in series [8] was “inactive” throughout. The Activity in [2] came out at 3 µM; in series [3], 180 µM; in series [4] it was 8.9%; in [10], 61.4%. Moreover, in [5], the inhibition at 12.5 µM stood at 90%. For the same molecule, the EC50 in series [6] worked out at 1 µM. For the same molecule, the CC50 at 24 h in series [7] amounted to 18 µM. In series [9], the inhibition stood at 82%. Moreover, the Papp at 5 h, 200 µM in [11] was determined as 0.61 ×10⁻⁶ cm/s. Also, the inhibition entry in series [12] is “Active”.
Consider `CCCCCCCC(=O)N[C@H](C(=O)NCc1ccc(C(N)=O)cc1)c1ccc(OCc2ccccc2)cc1`, for which the inhibition result in series [1] and in series [8] was “inactive” in each case. Also, the inhibition result in series [13] is “Active”. Also, in series [7], the CC50 at 24 h is above 50 µM. In addition, the inhibition in series [9] came to 56%.
Take `CCCCCC(=O)N[C@H](C(=O)NCc1ccc(C(N)=O)cc1)c1ccc(OCc2cccc(OC)c2)cc1`: the inhibition entry in series [1] and in series [8] was “inactive” each time. Besides, the EC50 in series [6] was determined as 7.3 µM. Besides, the CC50 at 24 h in [7] was above 100 µM. In addition, the inhibition in series [9] is 61%. In series [12], the inhibition entry is “Active”.
In the case of `NC(=O)c1cccc(NC(=O)[C@@H](NC(=O)c2ccc(Oc3ccccc3)cc2)c2ccc(OCc3c(Cl)cccc3Cl)cc2)c1`, the inhibition result in series [1] and in series [8] was “inactive” in each case. Further, the EC50 in [6] is 2.2 µM. Moreover, in series [7], the CC50 at 24 h was above 50 µM. Also, the inhibition in series [9] was 71%. Moreover, the inhibition result in series [12] was “Active”.
Regarding `NC(=O)c1cccc(NC(=O)[C@@H](NC(=O)c2ccc(Oc3cccc4c3C(=O)CC4)cc2)c2ccc(OCc3ccccc3)cc2)c1`, the inhibition entry in series [1] and in series [8] was “inactive” in each case. Further, the inhibition result in series [13] is “Active”. Moreover, the EC50 in series [6] was 3.9 µM. The CC50 at 24 h in series [7] was above 100 µM. The inhibition in [9] worked out at 57%.
As for `NC(=O)c1ccc(CNC(=O)[C@@H](NC(=O)c2ccc(OCc3ccccc3)cc2)c2ccc(OCc3ccccc3)cc2)cc1`, the inhibition entry in [1] and in series [8] was “inactive” in each case. Besides, the inhibition entry in series [13] and in series [12] was “Active” each time. Besides, the half-maximal effective concentration (EC50) in series [6] stood at 4 µM. Also, in [7], the CC50 at 24 h is above 25 µM. Moreover, in series [9], the inhibition is 64%.
Take `NC(=O)c1cccc(NC(=O)[C@@H](NC(=O)c2cccc(Oc3ccccc3)c2)c2ccc(OCc3ccccc3)cc2)c1`: the inhibition result in series [1] and in series [8] was “inactive” each time. The EC50 in series [6] is 1.7 µM. In addition, in series [7], the half-maximal cytotoxic concentration (CC50) at 24 h was above 100 µM. The inhibition in series [9] was found to be 84%. Further, the inhibition result in [12] is “Active”.
As for `NC(=O)N1c2ccccc2C=Cc2ccccc21` [CARBAMAZEPINE], the Activity was 42 µM in series [2], 187 µM in series [3] and -7.6% in series [4]. Besides, the Papp at 5 h, 200 µM in [11] was 8.9 ×10⁻⁶ cm/s.
On to `CCCCCCC(=O)N[C@H](C(=O)NCc1ccc(C(N)=O)cc1)c1ccc(OCc2ccccc2)cc1`, for which the inhibition entry in series [1] and in series [8] was “inactive” throughout. The EC50 in series [6] is 7.9 µM. Also, in series [7], the CC50 at 24 h is above 50 µM. Besides, the inhibition in series [9] turned out to be 52%. Moreover, the inhibition result in [12] is “Active”.
On to `CCCCCC(=O)N[C@H](C(=O)NCc1ccc(C(N)=O)cc1)c1ccc(OCc2c(Cl)cccc2Cl)cc1`, for which the inhibition entry in series [1] and in [8] was “inactive” in each case. The inhibition entry in series [13] and in series [12] was “Active” in each case. For the same molecule, the EC50 in [6] was determined as 8.3 µM. Besides, the CC50 at 24 h in [7] was above 50 µM. Further, in [9], the inhibition amounted to 71%.
In the case of `Cn1c(=O)c2c(ncn2C)n(C)c1=O` [CAFFEINE], the Activity in series [2] turned out to be 33 µM; in series [3], 173 µM; in [4], 2.4%. In addition, the Papp at 5 h, 200 µM in series [11] was determined as 7.3 ×10⁻⁶ cm/s.
Turning to `COc1ccccc1Oc1ccc(C(=O)N[C@H](C(=O)Nc2cccc(C(N)=O)c2)c2ccc(OCc3ccccc3)cc2)cc1`, the inhibition result in [1] and in series [8] was “inactive” in each case. For the same molecule, the inhibition result in series [13] and in series [12] was “Active” throughout. Further, the EC50 in series [6] came out at 2.2 µM. In addition, in [7], the CC50 at 24 h was above 100 µM. In series [9], the inhibition was 77%.
With `O=C1NC(=O)C(c2ccccc2)(c2ccccc2)N1` [PHENYTOIN], the Activity in series [2] amounted to 25 µM; in [3], 166 µM; in series [4] it was 8.7%. For the same molecule, in [11], the Papp at 5 h, 200 µM was 5.7 ×10⁻⁶ cm/s.
For `CCCCCCCS(=O)(=O)N[C@H](C(=O)NCc1ccc(C(N)=O)cc1)c1ccc(OCc2ccccc2)cc1`, the inhibition result in series [1] and in [8] was “inactive” each time. The inhibition entry in [13] was “Active”. Also, the EC50 in [6] is 11 µM. For the same molecule, in [7], the CC50 at 24 h was above 25 µM. Further, in [9], the inhibition stood at 47%.
`CCCCCC(=O)N[C@H](C(=O)Nc1cccc(C(N)=O)c1)c1ccc(OCc2ccccc2)cc1`: the inhibition entry in series [1] and in series [8] was “inactive” each time. For the same molecule, the concentration giving a half-maximal response (EC50) in series [6] came out at 4.6 µM. In [7], the CC50 at 24 h is above 50 µM. For the same molecule, the inhibition in [9] stood at 76%. The inhibition result in [12] was “Active”.
For `NC(=O)c1cccc(NC(=O)[C@@H](NC(=O)c2ccc(-c3cncnc3)cc2)c2ccc(OCc3ccccc3)cc2)c1`, the inhibition entry in series [1] and in [8] was “inactive” throughout. Moreover, the inhibition result in series [13] and in series [12] was “Active” each time. The EC50 in [6] was found to be 8.1 µM. Further, the CC50 at 24 h in series [7] is above 50 µM. For the same molecule, the inhibition in series [9] is 59%.
Turning to `NC(=O)c1cccc(NC(=O)[C@@H](NC(=O)c2ccc(Oc3ccc4c(c3)OCCO4)cc2)c2ccc(OCc3ccccc3)cc2)c1`, the inhibition result in series [1] and in series [8] was “inactive” each time. Moreover, the inhibition result in series [13] and in series [12] was “Active” in each case. In addition, in [6], the EC50 was determined as 3.8 µM. For the same molecule, in series [7], the CC50 at 24 h is above 100 µM. Besides, in series [9], the inhibition was 61%.
In the case of `NC(=O)c1cccc(NC(=O)[C@@H](NC(=O)c2ccc3c(c2)OCCO3)c2ccc(OCc3ccccc3)cc2)c1`, the inhibition result in [1] and in series [8] was “inactive” throughout. For the same molecule, in series [6], the concentration giving a half-maximal response (EC50) stood at 5.4 µM. Besides, the CC50 at 24 h in [7] is above 100 µM. Further, in series [9], the inhibition came to 69%. Also, the inhibition result in [12] was “Active”.
Regarding `COc1cccc(COc2ccc([C@H](NC(=O)c3ccc(C(=O)c4ccccc4)cc3)C(=O)Nc3cccc(C(N)=O)c3)cc2)c1`, the inhibition entry in series [1] and in series [8] was “inactive” in each case. In [6], the EC50 was found to be 1.2 µM. The CC50 at 24 h in [7] was above 100 µM. In addition, the inhibition in [9] is 79%. In addition, the inhibition entry in [12] was “Active”.
